{"source": "ChEMBL document CHEMBL4706687", "about": "“Synthesis and Pharmacological Evaluation of Novel Non-nucleotide Purine Derivatives as P2X7 Antagonists for the Treatment of Neuroinflammation” (J Med Chem, 2021)", "assay_type_in_all_cases": "cell-based", "key": {"P2X purinoceptor 7 [1]": {"target": "T1, P2X purinoceptor 7 (Homo sapiens, UniProt Q99572)", "T1 sequence (Q99572 whole entry)": "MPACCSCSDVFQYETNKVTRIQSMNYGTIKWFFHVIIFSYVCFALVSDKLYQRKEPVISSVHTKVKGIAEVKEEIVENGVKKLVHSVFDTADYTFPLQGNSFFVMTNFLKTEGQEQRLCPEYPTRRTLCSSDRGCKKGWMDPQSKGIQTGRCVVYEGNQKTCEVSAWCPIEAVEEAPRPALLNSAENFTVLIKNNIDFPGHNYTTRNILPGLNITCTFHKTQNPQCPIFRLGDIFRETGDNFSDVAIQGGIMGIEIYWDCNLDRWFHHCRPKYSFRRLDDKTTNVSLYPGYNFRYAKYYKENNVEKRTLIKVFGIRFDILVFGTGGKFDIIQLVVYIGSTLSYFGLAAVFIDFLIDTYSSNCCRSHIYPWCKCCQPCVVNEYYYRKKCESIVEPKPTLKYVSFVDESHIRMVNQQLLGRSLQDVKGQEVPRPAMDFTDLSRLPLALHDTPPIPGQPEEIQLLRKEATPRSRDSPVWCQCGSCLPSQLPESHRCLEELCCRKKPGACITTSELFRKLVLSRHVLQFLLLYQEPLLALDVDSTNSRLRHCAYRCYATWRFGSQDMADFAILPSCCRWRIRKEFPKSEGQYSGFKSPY", "assay": "Antagonist activity at human P2X7 receptor expressed in HEK293 cells assessed as reduction in benzoyl-ATP-induced YO-PRO-1 dye uptake pre-incubated for 20 mins before YO-PRO-1 addition and measured after 25 mins by fluorescence plate reader analysis relative to control", "outline": "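Stably transfected hP2X7-HEK293 cells, 48 h after seeding, in Mg²⁺-free Krebs-HEPES (0.2 mM CaCl₂, pH 7.4). Compound preincubation 20 min, then YO-PRO-1 2 μM, then BzATP 30 μM. Fluorescence at 485/520 nm read for 25 min. Each well normalized to Fmax (0.5% Triton X-100) and Fmin (2 M MnCl₂): F = (Fx − F0)/(Fmax − Fmin). Triplicates from three cultures. IC50 is the concentration halving BzATP-induced uptake.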"}, "[2]": {"target": "T2, P2X purinoceptor 7 (Homo sapiens) (UniProt Q99572)", "T2 sequence (whole entry)": "T1 sequence (Q99572 whole entry)", "assay": "(§1) Antagonist activity at human P2X7 receptor expressed in HEK293 cells assessed as reduction in benzoyl-ATP-induced intracellular Ca2+ level by Fura-2 dye based fluorescence assay", "details": "filed as antagonist", "outline": "(§2)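 hP2X7-HEK293 cells 24–48 h after seeding, loaded with Fura-2-AM 8 μM for 1 h, then washed in Mg²⁺-free Tyrode (2 mM CaCl₂, pH 7.4) for 15–30 min with compound present. Excitation 340/380 nm, emission 520 nm. Basal recording, then BzATP injected (100 μM final). [Ca²⁺]c from Grynkiewicz equation. Blockade as percent of BzATP peak in Tyrode-only wells; triplicates.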"}, "P2X purinoceptor 7 [3]": {"target": "T1, P2X purinoceptor 7", "assay": "as §1", "outline": "as §2"}, "[4]": {"target": "T3, P2X purinoceptor 7 (Rattus norvegicus) (UniProt Q64663)", "T3 sequence (whole entry)": "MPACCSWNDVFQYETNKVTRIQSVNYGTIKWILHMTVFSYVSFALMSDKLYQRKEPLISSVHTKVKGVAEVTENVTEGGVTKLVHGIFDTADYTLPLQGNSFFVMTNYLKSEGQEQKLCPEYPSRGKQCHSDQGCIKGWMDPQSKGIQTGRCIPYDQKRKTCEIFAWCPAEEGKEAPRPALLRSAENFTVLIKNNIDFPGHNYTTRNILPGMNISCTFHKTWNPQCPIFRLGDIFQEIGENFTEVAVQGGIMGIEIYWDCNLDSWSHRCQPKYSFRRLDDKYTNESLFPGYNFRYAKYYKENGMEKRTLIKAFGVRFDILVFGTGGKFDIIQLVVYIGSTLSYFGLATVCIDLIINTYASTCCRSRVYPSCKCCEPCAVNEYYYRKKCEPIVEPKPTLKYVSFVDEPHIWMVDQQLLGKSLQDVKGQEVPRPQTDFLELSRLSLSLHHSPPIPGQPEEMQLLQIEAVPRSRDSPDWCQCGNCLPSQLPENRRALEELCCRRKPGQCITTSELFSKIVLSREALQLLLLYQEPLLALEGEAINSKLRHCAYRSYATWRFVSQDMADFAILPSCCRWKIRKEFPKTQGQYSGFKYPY", "assay": "Antagonist activity at rat P2X7 receptor expressed in Xenopus laevis oocytes assessed as reduction in ATP-induced channel currents at 100 uM by TEVC electrophysiology assay relative to control", "details": "Oocyte, filed as antagonist", "outline": "(§3)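 Two-electrode voltage clamp at −70 mV in low divalent-cation solution, oocytes incubated 1–2 days at 16–18 °C after 50 nL cRNA injection: rP2X1 and rP2X4 at 0.5 mg/mL, rP2X2 0.1 mg/mL, rP2X7 25 μg/mL. ATP 10 μM for rP2X1 and rP2X2, 30 μM for rP2X4 and rP2X7. Compound applied 3 min without perfusion. Currents normalized to control; three oocytes from two frogs.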"}, "[5]": {"target": "T4, P2X purinoceptor 4 (Rattus norvegicus) (UniProt P51577)", "T4 sequence (whole entry)": "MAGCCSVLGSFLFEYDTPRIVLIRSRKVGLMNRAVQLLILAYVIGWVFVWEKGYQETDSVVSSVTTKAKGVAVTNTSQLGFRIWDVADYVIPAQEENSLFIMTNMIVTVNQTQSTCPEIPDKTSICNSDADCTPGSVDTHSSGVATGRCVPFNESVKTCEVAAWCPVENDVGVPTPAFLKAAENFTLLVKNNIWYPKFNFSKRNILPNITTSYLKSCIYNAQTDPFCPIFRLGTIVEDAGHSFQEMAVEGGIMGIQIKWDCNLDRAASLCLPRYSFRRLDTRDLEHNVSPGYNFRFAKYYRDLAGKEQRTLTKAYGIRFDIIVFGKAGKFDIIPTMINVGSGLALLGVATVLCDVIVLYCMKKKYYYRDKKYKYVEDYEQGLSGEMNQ", "assay": "Antagonist activity at rat P2X4 receptor expressed in Xenopus laevis oocytes assessed as reduction in ATP-induced channel currents at 100 uM by TEVC electrophysiology assay relative to control", "details": "Oocyte", "outline": "as §3"}}, "note": "Activity calls are given as the source filed them. No cut-off for these calls is given here.", "data": [{"compound": "O=C(Cn1cnc2c(Cl)ncnc21)c1ccc(Cl)cc1Cl", "values": [{"measurement": "IC50", "setting": "P2X purinoceptor 7 [1]", "result": 9, "unit": "µM"}, {"measurement": "inhibition", "setting": "[2]", "result": "Dose-dependent effect"}, {"measurement": "IC50", "setting": "P2X purinoceptor 7 [3]", "result": 13.7, "unit": "µM"}, {"measurement": "inhibition", "setting": "[4]", "result": "Active"}, {"measurement": "inhibition", "setting": "[5]", "result": "inactive"}]}]}
